These results are taken from ChEMBL document CHEMBL1240348, “Pretreatment of epithelial cells with rifaximin alters bacterial attachment and internalization profiles” (Antimicrob Agents Chemother, 2010).

Activity calls are given as the source filed them.

Holding throughout (assay type): functional, cell-based
Assay [1] relates to Escherichia coli. In words: Inhibition of enteroaggregative Escherichia coli 042 adherence to human Hep2 cells pretreated at 32 ug/ml for 24 hrs by adherence assay. The conditions noted are these: HEp-2. The method, boiled down: (§1)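 Confluent cells in 24-well plates, in DMEM with 10% FBS and no antibiotics, were pretreated with drug (from acetone stock) or an equal volume of acetone, then washed three times with PBS. HEp-2 received 8, 32 or 64 μg/ml; the other lines 32 or 64 μg/ml for 24 h. Cells were then infected for 3 h at 37°C (next note).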

For assay [2], the system named is Escherichia coli. In words: Inhibition of enteroaggregative Escherichia coli 042 adherence to human Hep2 cells pretreated at 64 ug/ml for 24 hrs by adherence assay. To be noted: HEp-2. The method, boiled down: as §1
Assay [3] concerns Escherichia coli. The assay is described as follows: Inhibition of enteroaggregative Escherichia coli 042 adherence to human HeLa cells pretreated at 64 ug/ml for 24 hrs by adherence assay. The method, boiled down: as §1
Assay [4] concerns Escherichia coli. In words: Inhibition of enteroaggregative Escherichia coli 042 adherence to human A549 cells pretreated at 64 ug/ml for 24 hrs by adherence assay. In outline:
as §1

Assay [5] deals with Escherichia coli. In words: Inhibition of enteroaggregative Escherichia coli 042 adherence to human HCT-8 cells pretreated at 64 ug/ml for 24 hrs by adherence assay. In outline:
as §1

In assay [6] the test system is Escherichia coli. In words: Inhibition of enteroaggregative Escherichia coli 042 adherence to human Hep2 cells using cell supernatants from pretreated at 64 ug/ml for 24 hrs by adherence assay. The conditions noted are these: HEp-2. In outline: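 Confluent HEp-2 cells were grown 24 h in medium with 64 μg/ml antibiotic, acetone, or nothing. The conditioned medium was dialyzed against PBS (6–8 kDa cutoff, four changes of at least 6 h each, 4°C). EAEC (7 × 10^6/ml) was mixed 1:1 with dialyzed medium and added to untreated HEp-2 slides or cell-free chambers for 3 h, then stained and examined microscopically.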

The subject of assay [7] is HEp-2. In words: Effect on cytokine level in human Hep2 cells assessed as GM-CSF level pretreated at 64 ug/ml for 24 hrs. The method, boiled down: (§2)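 Confluent HEp-2 cells on chambered slides were given fresh medium containing antibiotic at 64 μg/ml, acetone diluent (64 μl), or no antibiotic. Supernatants collected 24 h later were probed on a cytokine array membrane covering GM-CSF, MIPs, MMP3, RANTES, TGF-β, IFN-γ, TNFRI/II, VCAM-1, VEGF and interleukins. Each analyte was read as detected or not detected.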

Assay [8] relates to HEp-2. In words: Effect on cytokine level in human Hep2 cells assessed as MIP4 level pretreated at 64 ug/ml for 24 hrs. In outline: as §2
The subject of assay [9] is HEp-2. In words: Effect on cytokine level in human Hep2 cells assessed as MIP5 level pretreated at 64 ug/ml for 24 hrs. The method, boiled down:
as §2

Assay [10] deals with HEp-2. In words: Effect on cytokine level in human Hep2 cells assessed as MMP3 level pretreated at 64 ug/ml for 24 hrs. The method, boiled down:
as §2

The subject of assay [11] is HEp-2. In words: Effect on cytokine level in human Hep2 cells assessed as RANTES level pretreated at 64 ug/ml for 24 hrs. The method, boiled down:
as §2

Assay [12] concerns HEp-2. The assay is described as follows: Effect on cytokine level in human Hep2 cells assessed as TGF-beta level pretreated at 64 ug/ml for 24 hrs. In outline: as §2
For assay [13], the system named is HEp-2. In words: Effect on cytokine level in human Hep2 cells assessed as IFN-gamma level pretreated at 64 ug/ml for 24 hrs. In outline: as §2
In assay [14] the test system is HEp-2. In words: Effect on cytokine level in human Hep2 cells assessed as TNFRI level pretreated at 64 ug/ml for 24 hrs. In outline:
as §2

For assay [15], the system named is HEp-2. In words: Effect on cytokine level in human Hep2 cells assessed as TNFR2 level pretreated at 64 ug/ml for 24 hrs. In outline: as §2
Assay [16] relates to HEp-2. The assay is described as follows: Effect on cytokine level in human Hep2 cells assessed as VCAM-1 level pretreated at 64 ug/ml for 24 hrs. The method, boiled down: as §2
Assay [17] relates to HEp-2. The assay is described as follows: Effect on cytokine level in human Hep2 cells assessed as VEGF level pretreated at 64 ug/ml for 24 hrs. The method, boiled down: as §2
Assay [18] deals with HEp-2. The assay is described as follows: Effect on cytokine level in human Hep2 cells assessed as IL-4 level pretreated at 64 ug/ml for 24 hrs. The method, boiled down:
as §2

For assay [19], the system named is HEp-2. In words: Effect on cytokine level in human Hep2 cells assessed as IL-6 level pretreated at 64 ug/ml for 24 hrs. The method, boiled down: as §2
The subject of assay [20] is HEp-2. The assay is described as follows: Effect on cytokine level in human Hep2 cells assessed as IL-8 level pretreated at 64 ug/ml for 24 hrs. The method, boiled down:
as §2

The subject of assay [21] is HEp-2. The assay is described as follows: Effect on cytokine level in human Hep2 cells assessed as IL-12 (p40) level pretreated at 64 ug/ml for 24 hrs. The method, boiled down: as §2
The subject of assay [22] is HEp-2. In words: Effect on cytokine level in human Hep2 cells assessed as IL-15 level pretreated at 64 ug/ml for 24 hrs. In outline:
as §2

Assay [23] deals with HEp-2. The assay is described as follows: Effect on cytokine level in human Hep2 cells assessed as absence of MIP5 pretreated at 64 ug/ml for 24 hrs. The method, boiled down:
as §2

In assay [24] the test system is Escherichia coli. In words: Inhibition of enteroaggregative Escherichia coli 042 adherence to human Hep2 cells pretreated by adherence assay. To be noted: HEp-2. The method, boiled down:
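HEp-2 monolayers, confluent unless otherwise specified, in chambered slides were exposed to antibiotic or controls for 4, 8, 16, 18 or 24 h, then washed three times with PBS. EAEC O42 (7 × 10^6 to 1 × 10^7 in DMEM, 10% FBS, 1% D-mannose) was added for 3 h at 37°C. Attachment was assessed microscopically after Wright-Giemsa staining.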

In the case of `CO[C@H]1/C=C/O[C@@]2(C)Oc3c(C)c(O)c4c(O)c(c5c(nc6cc(C)ccn65)c4c3C2=O)NC(=O)/C(C)=C\C=C\[C@H](C)[C@H](O)[C@@H](C)[C@@H](O)[C@@H](C)[C@H](OC(C)=O)[C@@H]1C`, the inhibition entry in the assay on Escherichia coli [1], in the assay with Escherichia coli [2], in the assay with Escherichia coli [3] and in the assay with Escherichia coli [4] was “Active” in each case. The inhibition entry with Escherichia coli [5] and in the assay on Escherichia coli [6] was “inactive” in each case. Also, the result in the assay on HEp-2 [7], in the assay with HEp-2 [8], in the assay with HEp-2 [9], with HEp-2 [10], with HEp-2 [11] and with HEp-2 [12] was Active. For the same molecule, the result in the assay with HEp-2 [13], with HEp-2 [14], in the assay with HEp-2 [15], in the assay on HEp-2 [16], in the assay with HEp-2 [17] and in the assay on HEp-2 [18] was Active. In addition, the result in the assay on HEp-2 [19], in the assay on HEp-2 [20], with HEp-2 [21], in the assay on HEp-2 [22] and with HEp-2 [23] was Active.
Turning to `CO[C@H]1/C=C/O[C@@]2(C)Oc3c(C)c(O)c4c(O)c(c(/C=N/N5CCN(C)CC5)c(O)c4c3C2=O)NC(=O)/C(C)=C\C=C\[C@H](C)[C@H](O)[C@@H](C)[C@@H](O)[C@@H](C)[C@H](OC(C)=O)[C@@H]1C`, the inhibition result with Escherichia coli [24] was “Active”.
